Assay results collected from several papers.
Protocols differ between the studies behind these lines.
Target: Calcium/calmodulin-dependent protein kinase type IV (CAMK4, Homo sapiens, UniProt Q16566)
One construct used (Q16566 1-473): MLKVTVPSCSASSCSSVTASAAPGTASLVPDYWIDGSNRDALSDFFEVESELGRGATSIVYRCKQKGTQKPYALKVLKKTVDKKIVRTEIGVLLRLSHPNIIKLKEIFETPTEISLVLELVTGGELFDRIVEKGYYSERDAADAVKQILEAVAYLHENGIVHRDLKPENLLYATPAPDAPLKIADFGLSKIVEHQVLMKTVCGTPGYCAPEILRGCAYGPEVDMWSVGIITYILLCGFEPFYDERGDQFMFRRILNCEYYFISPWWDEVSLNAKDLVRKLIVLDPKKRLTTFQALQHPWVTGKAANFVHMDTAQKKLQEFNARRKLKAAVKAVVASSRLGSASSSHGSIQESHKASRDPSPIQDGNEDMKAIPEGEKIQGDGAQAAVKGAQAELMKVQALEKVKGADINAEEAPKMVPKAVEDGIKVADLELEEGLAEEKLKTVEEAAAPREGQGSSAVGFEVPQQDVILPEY

O=C(Nc1c[nH]nc1C(=O)NC1CCNCC1)c1cc(F)cc(F)c1
remaining binding (binding; competition with immobilised ligand; 1 µM): 100%

C=CC(=O)N1CCC(C(=O)NCC(=O)N2CCN(c3nc(-c4cnc(N)nc4C(F)F)nc(N4CCOCC4)n3)CC2)CC1
remaining binding (binding; competition with immobilised ligand; 1 µM): 86%

Cc1cnc(Nc2ccc(C(=O)N3CCC(N4CCCC4)CC3)cc2)nc1-c1cc2ccccc2s1
remaining binding (binding; competition with immobilised ligand; 1 µM): 100%

CS(=O)(=O)c1cc(C2(NC(=O)c3cncc4c3cnn4-c3ccc(F)cc3)CC2)ccn1
remaining binding (cell-free assay; competition with immobilised ligand; 1 µM): 100%

c1cncc(-c2cccc(Nc3nccc(NC4CCCCC4)n3)c2)c1
remaining binding (binding; competition with immobilised ligand; 10 µM): 100%

COc1cnc(Nc2cccc(S(N)(=O)=O)c2)nc1N1CCN(c2ccccc2)C(=O)C1
remaining binding (binding; competition with immobilised ligand; 1 µM): 100%

CNC(=O)Nc1ccc2c(c1)[C@@]1(CC2)OC(=O)N(CC(=O)N(Cc2ccc(F)cc2)[C@@H](C)C(F)(F)F)C1=O
remaining binding (cell-free assay; competition with immobilised ligand; 1 µM): 85%

O=C(c1ccc(Nc2ncc(Cl)c(-c3ccc(Cl)s3)n2)cc1)N1CCC(N2CCCC2)CC1
remaining binding (binding; competition with immobilised ligand; 1 µM): 100%

CCN1CCN(Cc2ccc(C(=O)Nc3ccc(C)c(Oc4ccc5c(c4)CC(=O)N5)c3)cc2C(F)(F)F)CC1
remaining binding (binding; competition with immobilised ligand; 1 µM): 100%

N[C@@H]1CCN(c2nccc(-c3cnn4ncccc34)n2)C1
remaining binding (binding; 1 µM): 100%

O=C(NCCCN1CCOCC1)c1ccc(Nc2nccc(-c3cc4ccccc4s3)n2)cc1
remaining binding (binding; competition with immobilised ligand; 1 µM): 100%

C[C@H]1CCN(c2nccc(-c3cnn4ncccc34)n2)C1
remaining binding (binding; 1 µM): 90%

COc1ccc2c(O[C@@H]3C[C@H]4C(=O)N[C@]5(C(=O)O)CC5/C=C\CCCCC[C@H](NC(=O)OC5CCCC5)C(=O)N4C3)cc(-c3csc(NC(=O)C(C)C)n3)nc2c1C (stereo partly shown)
remaining binding (cell-free assay; competition with immobilised ligand; 1 µM): 95%

COc1ccnn2ncc(-c3ccnc(N(C)C)n3)c12
remaining binding (binding; 1 µM): 100%

CCOC(=O)c1cc2cc(-c3cc(C(=O)NCc4ccc(C(=O)O)cc4)nn3C)ccc2[nH]1
remaining binding (cell-free assay; competition with immobilised ligand; 0.1 µM): 95%

c1cnn2ncc(-c3ccnc(N4CCC45COC5)n3)c2c1
remaining binding (binding; 1 µM): 100%

Cn1nc(C(F)(F)F)cc1-c1cnc(N2CCc3cc(S(=O)(=O)Nc4c(F)cc(Cl)cc4F)cc(N4CCCC4=O)c32)nc1
remaining binding (cell-free assay; competition with immobilised ligand; 1 µM): 100%

FC(F)(F)Oc1cccc(-c2cnc3ccc(-c4ccncc4)nn23)c1
remaining binding (cell-free assay; competition with immobilised ligand; 5 µM): 100%

CN(C)c1ncc(F)c(-c2cnn3ncccc23)n1
remaining binding (binding; 1 µM): 100%

COc1cnc(Nc2cccc(S(N)(=O)=O)c2)nc1N1CCN(c2ccccc2)CC1
remaining binding (binding; competition with immobilised ligand; 1 µM): 100%

C[C@H](NC(=O)c1cnc2n1[C@](C)(Cc1ccc(C#N)cc1)C(=O)N2c1cc(Cl)c(F)c(Cl)c1)C(=O)NC1(c2ccccn2)CC1
remaining binding (cell-free assay; competition with immobilised ligand; 1 µM): 100%

Cc1cnn2ncc(-c3ccnc(N(C)C)n3)c2c1
remaining binding (binding; 1 µM): 86%
